Laboratory results from ChEMBL document CHEMBL1123602, “Synthesis and biological properties of N3-(4-methoxyfumaroyl)-L-2,3-diaminopropanoic acid dipeptides, a novel group of antimicrobial agents” (1987).
Converted amounts (≈) assume the structure as drawn.

Legend:
[1] = test system: Candida albicans; test: Antifungal activity against Candida albicans ATCC 26278 strain in YNB medium after incorporation of 10 ug per disk.; type: functional
Outline: (§1)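 C. albicans disk diffusion. YNB medium with 1% glucose and 1% agar was seeded with 10⁴ cfu/mL cells from an overnight Sabouraud culture and poured into dishes. Water-dissolved peptide was loaded onto 6.35-mm paper disks, which were placed on the agar. Zones of inhibition were measured after 48 h at 30 °C.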

[2] = test system: Candida albicans; test: Antifungal activity against Candida albicans ATCC 26278 strain in YNB medium after incorporation of 20 ug per disk.; type: functional; outline: as §1
[3] = test system: Bacillus pumilus; test: Antimicrobial activity against the strain of Bacillus pumilus(1697); type: functional
Outline: (§2)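 Agar dilution MIC on minimal agar Davis medium with 0.1% yeast extract and 0.1% casamino acids containing compound at 200 to 0.2 μg/mL (twofold steps). Cells at 10⁵ cfu/mL were loop-applied to the surface and incubated 24 h at 37 °C. Plates were read visually; MIC is the lowest concentration giving complete growth inhibition.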

[4] = test system: Candida albicans; test: Antimicrobial activity against the strain of Candida albicans(AMB 25); type: functional
Outline: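 MIC by serial twofold dilution, 200 to 0.2 μg/mL, in YNB with 1% glucose. The inoculum was 10⁴ cfu/mL of an overnight culture grown in the same medium, incubated 48 h at 30 °C. Growth was read turbidimetrically; MIC is the lowest concentration giving complete growth inhibition.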

[5] = test system: Escherichia coli; test: Antimicrobial activity against the strain of Escherichia coli(ATCC 9637); type: functional; outline: as §2
[6] = test system: Shigella sonnei; test: Antimicrobial activity against the strain of Shigella sonnei(433); type: functional; outline: as §2
[7] = test system: Staphylococcus aureus; test: Antimicrobial activity against the strain of Staphylococcus aureus (209P); type: functional; outline: as §2
[8] = test system: Shigella sonnei; test: Antibacterial activity against Shigella sonnei 433 strain in medium after incorporation of 10 nmol of GlcNAc antagonist per disk.
[9] = test system: Bacillus pumilus; test: Antibacterial activity against Bacillus pumilus CCM 1697 strain in medium*after incorporation of 10 nmol of GlcNAc antagonist per disk.
[10] = test system: Shigella sonnei; test: Antibacterial activity against Shigella sonnei 433 strain in medium after incorporation of 10 nmol of Leu-Met dipeptide antagonist per disk.
[11] = test system: Shigella sonnei; test: Antibacterial activity against Shigella sonnei 433 strain in medium after incorporation of 10 nmol of Met-Val dipeptide antagonist per disk.
[12] = test system: Bacillus pumilus; test: Antibacterial activity against Bacillus pumilus CCM 1697 strain in medium after incorporation of 10 nmol of Leu-Met dipeptide antagonist per disk.
[13] = test system: Bacillus pumilus; test: Antibacterial activity against Bacillus pumilus CCM 1697 strain in medium after incorporation of 10 nmol of Met-Val dipeptide antagonist per disk.
[14] = test system: Candida albicans; test: Antifungal activity against Candida albicans ATCC 26278 strain in medium after incorporation of 10 nmol of GlcNAc antagonist per disk.; type: functional
Outline: (§3)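 Disk diffusion with the antagonist (GlcNAc or dipeptide) applied to the same 6.35-mm disk as the FMDP dipeptide. Base layer is YNB with 1% glucose and 1% agar, seeded with 10⁴ cfu/mL C. albicans from an overnight Sabouraud culture. Peptides were dissolved in water. Inhibition zones were measured after 48 h at 30 °C.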

[15] = test system: Candida albicans; test: Antifungal activity against Candida albicans ATCC 26278 strain in medium after incorporation of 10 nmol of Leu-Met dipeptide antagonist per disk.; type: functional; outline: as §3
[16] = test system: Candida albicans; test: Antifungal activity against Candida albicans ATCC 26278 strain in medium after incorporation of 10 nmol of Met-Val dipeptide antagonist per disk.; type: functional; outline: as §3
[17] = test system: Candida albicans; test: Activity against Candida albicans ATCC 26278 strain in YNB medium after incorporation of 10 ug per disk expressed as zone size; type: functional; outline: as §1
[18] = test system: Candida albicans; test: Activity against Candida albicans ATCC 26278 strain in YNB medium after incorporation of 20 ug per disk expressed as zone size; type: functional; outline: as §1

| Compound | MIC [3] | MIC [4] | MIC [5] | MIC [6] | MIC [7] | other results |
| --- | --- | --- | --- | --- | --- | --- |
| Nc1nc(=O)[nH]cc1F [FLUCYTOSINE] | – | – | – | – | – | Zone size [1]: 35 mm; Zone size [2]: 39 mm |
| CCCC[C@H](N)C(=O)N[C@H](CNC(=O)/C=C/C(=O)OC)C(=O)O | 0.4 µg/mL (≈ 1.21 µM) | 0.8 µg/mL (≈ 2.43 µM) | 100 µg/mL (≈ 304 µM) | 3.12 µg/mL (≈ 9.47 µM) | 25 µg/mL (≈ 75.9 µM) | Zone size [8]: 0 mm; Zone size [9]: 0 mm; Zone size [10]: 11 mm; Zone size [11]: 10 mm; Zone size [12]: 0 mm; Zone size [13]: 0 mm |
| COC(=O)/C=C/C(=O)NC[C@@H](N)C(=O)N[C@@H](C)C(=O)O | > 200 µg/mL | 3.12 µg/mL (≈ 10.9 µM) | > 200 µg/mL | > 200 µg/mL | > 200 µg/mL | – |
| COC(=O)/C=C/C(=O)NC[C@@H](N)C(=O)N[C@@H](CCSC)C(=O)O | > 200 µg/mL | 1.56 µg/mL (≈ 4.49 µM) | > 200 µg/mL | > 200 µg/mL | > 200 µg/mL | Zone size [1]: 31 mm; Zone size [2]: 35 mm; Zone size [14]: 0 mm; Zone size [15]: 0 mm; Zone size [16]: 0 mm |
| COC(=O)/C=C/C(=O)NC[C@@H](NC(=O)[C@@H](N)CCCCN)C(=O)O | 100 µg/mL (≈ 290 µM) | > 200 µg/mL | > 200 µg/mL | > 200 µg/mL | > 200 µg/mL | – |
| COC(=O)/C=C/C(=O)NC[C@@H](NC(=O)[C@@H](N)Cc1ccc(O)cc1)C(=O)O | 12.5 µg/mL (≈ 32.9 µM) | 50 µg/mL (≈ 132 µM) | > 200 µg/mL | 25 µg/mL (≈ 65.9 µM) | 100 µg/mL (≈ 264 µM) | – |
| Clc1ccc(COC(Cn2ccnc2)c2ccc(Cl)cc2Cl)c(Cl)c1 (stereo unspecified) [MICONAZOLE] | – | – | – | – | – | Zone size [17]: 27 mm; Zone size [18]: 32 mm |
| COC(=O)/C=C/C(=O)NC[C@@H](NC(=O)[C@@H](N)Cc1ccccc1)C(=O)O | 6.25 µg/mL (≈ 17.2 µM) | 12.5 µg/mL (≈ 34.4 µM) | > 200 µg/mL | 12.5 µg/mL (≈ 34.4 µM) | 100 µg/mL (≈ 275 µM) | – |
| Clc1ccccc1C(c1ccccc1)(c1ccccc1)n1ccnc1 [CLOTRIMAZOLE] | – | – | – | – | – | Zone size [1]: 17 mm; Zone size [2]: 21 mm |
| CCC[C@H](NC(=O)[C@H](N)CNC(=O)/C=C/C(=O)OC)C(=O)O | > 200 µg/mL | 6.25 µg/mL (≈ 19.8 µM) | > 200 µg/mL | > 200 µg/mL | 100 µg/mL (≈ 317 µM) | – |
| COC(=O)/C=C/C(=O)NC[C@@H](N)C(=O)N[C@@H](Cc1ccc(O)cc1)C(=O)O | > 200 µg/mL | 25 µg/mL (≈ 65.9 µM) | > 200 µg/mL | > 200 µg/mL | > 200 µg/mL | – |
| COC(=O)/C=C/C(=O)NC[C@@H](NC(=O)[C@@H](N)CCSC)C(=O)O | 3.12 µg/mL (≈ 8.98 µM) | 0.8 µg/mL (≈ 2.3 µM) | 100 µg/mL (≈ 288 µM) | 3.12 µg/mL (≈ 8.98 µM) | 50 µg/mL (≈ 144 µM) | – |
| COC(=O)/C=C/C(=O)NC[C@@H](N)C(=O)NCC(=O)O | > 200 µg/mL | > 200 µg/mL | > 200 µg/mL | > 200 µg/mL | > 200 µg/mL | – |
| CCC[C@H](N)C(=O)N[C@H](CNC(=O)/C=C/C(=O)OC)C(=O)O | 0.4 µg/mL (≈ 1.27 µM) | 0.4 µg/mL (≈ 1.27 µM) | 100 µg/mL (≈ 317 µM) | 3.12 µg/mL (≈ 9.89 µM) | 12.5 µg/mL (≈ 39.6 µM) | Zone size [1]: 40 mm; Zone size [2]: 42 mm |
| COC(=O)/C=C/C(=O)NC[C@@H](NC(=O)[C@@H](N)C(C)C)C(=O)O | 0.8 µg/mL (≈ 2.54 µM) | 1.56 µg/mL (≈ 4.95 µM) | 100 µg/mL (≈ 317 µM) | 1.56 µg/mL (≈ 4.95 µM) | 12.5 µg/mL (≈ 39.6 µM) | – |
| COC(=O)/C=C/C(=O)NC[C@@H](N)C(=O)N[C@H](CNC(=O)/C=C/C(=O)OC)C(=O)O | > 200 µg/mL | > 200 µg/mL | > 200 µg/mL | > 200 µg/mL | > 200 µg/mL | – |
| COC(=O)/C=C/C(=O)NC[C@@H](N)C(=O)N[C@@H](CC(C)C)C(=O)O | > 200 µg/mL | 3.12 µg/mL (≈ 9.47 µM) | > 200 µg/mL | > 200 µg/mL | 100 µg/mL (≈ 304 µM) | – |
| C[C@@H]([C@H](N)C(=O)N[C@H](C(=O)O)[C@H]1O[C@@H](n2ccc(=O)[nH]c2=O)[C@H](O)[C@@H]1O)[C@H](O)c1ccc(O)cn1.C[C@@H]([C@H](N)C(=O)N[C@H](C(=O)O)[C@H]1O[C@H](n2cc(C=O)nc2O)[C@H](O)[C@@H]1O)[C@H](O)c1ccc(O)cn1 | – | – | – | – | – | Zone size [17]: 25 mm; Zone size [18]: 28 mm |
| COC(=O)/C=C/C(=O)NC[C@@H](N)C(=O)N[C@@H](Cc1ccccc1)C(=O)O | > 200 µg/mL | 1.56 µg/mL (≈ 4.29 µM) | > 200 µg/mL | > 200 µg/mL | > 200 µg/mL | – |
| COC(=O)/C=C/C(=O)NC[C@@H](N)C(=O)O | > 200 µg/mL | > 200 µg/mL | > 200 µg/mL | > 200 µg/mL | > 200 µg/mL | – |
| COC(=O)/C=C/C(=O)NC[C@@H](N)C(=O)N[C@H](C(=O)O)C(C)C | > 200 µg/mL | 6.25 µg/mL (≈ 19.8 µM) | > 200 µg/mL | > 200 µg/mL | 100 µg/mL (≈ 317 µM) | – |
| COC(=O)/C=C/C(=O)NC[C@@H](NC(=O)CN)C(=O)O | 25 µg/mL (≈ 91.5 µM) | 12.5 µg/mL (≈ 45.7 µM) | > 100 µg/mL | 50 µg/mL (≈ 183 µM) | > 200 µg/mL | – |
| COC(=O)/C=C/C(=O)NC[C@@H](NC(=O)[C@H](C)N)C(=O)O | 1.56 µg/mL (≈ 5.43 µM) | 0.8 µg/mL (≈ 2.78 µM) | 100 µg/mL (≈ 348 µM) | 3.12 µg/mL (≈ 10.9 µM) | 50 µg/mL (≈ 174 µM) | – |
| COC(=O)/C=C/C(=O)NC[C@@H](NC(=O)[C@@H](N)CC(C)C)C(=O)O | 1.56 µg/mL (≈ 4.74 µM) | 0.8 µg/mL (≈ 2.43 µM) | 100 µg/mL (≈ 304 µM) | 1.56 µg/mL (≈ 4.74 µM) | 12.5 µg/mL (≈ 38 µM) | Zone size [1]: 39 mm; Zone size [2]: 41 mm; Zone size [14]: 0 mm; Zone size [15]: 0 mm; Zone size [16]: 0 mm |
